# Source: the M2OR odorant receptor database
# How the values were obtained:
# Details in all cases: stereoisomer not certain
# [1] = target: T1, UniProt L7MU75
# T1 sequence (whole entry): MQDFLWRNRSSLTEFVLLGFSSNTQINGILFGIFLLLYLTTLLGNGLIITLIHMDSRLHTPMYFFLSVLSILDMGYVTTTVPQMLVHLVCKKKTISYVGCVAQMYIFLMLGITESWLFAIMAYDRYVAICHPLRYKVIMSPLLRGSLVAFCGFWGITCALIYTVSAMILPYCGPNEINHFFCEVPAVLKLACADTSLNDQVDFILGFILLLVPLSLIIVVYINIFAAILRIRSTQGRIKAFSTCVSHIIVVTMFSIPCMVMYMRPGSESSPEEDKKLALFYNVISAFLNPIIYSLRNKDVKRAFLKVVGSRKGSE
# How it was run: (§1)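 Values were gathered from published papers (main text and supplementary material), with extra details requested from the original authors when needed, and checked for typos and inconsistencies. Each receptor–molecule pair is called responsive (active) if the original authors judged the measured signal statistically different from baseline, and non-responsive (inactive) otherwise. Assay methods varied by source, often transient mammalian cell-line luciferase assays. Recorded details include cell line, G-protein, co-transfected protein and tags.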
# [2] = target: T2, UniProt L7N210
# T2 sequence (whole entry): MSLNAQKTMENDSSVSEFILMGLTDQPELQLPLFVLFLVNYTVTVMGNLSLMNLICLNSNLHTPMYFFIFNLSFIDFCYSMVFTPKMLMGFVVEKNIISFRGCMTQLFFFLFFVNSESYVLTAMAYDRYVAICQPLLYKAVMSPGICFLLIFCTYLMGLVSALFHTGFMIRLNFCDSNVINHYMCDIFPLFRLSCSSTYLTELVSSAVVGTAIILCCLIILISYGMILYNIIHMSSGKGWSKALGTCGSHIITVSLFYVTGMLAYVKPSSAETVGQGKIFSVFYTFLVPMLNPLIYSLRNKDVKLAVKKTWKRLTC
# How it was run: as §1
# [3] = target: T3, UniProt Q3KPB0
# T3 sequence (whole entry): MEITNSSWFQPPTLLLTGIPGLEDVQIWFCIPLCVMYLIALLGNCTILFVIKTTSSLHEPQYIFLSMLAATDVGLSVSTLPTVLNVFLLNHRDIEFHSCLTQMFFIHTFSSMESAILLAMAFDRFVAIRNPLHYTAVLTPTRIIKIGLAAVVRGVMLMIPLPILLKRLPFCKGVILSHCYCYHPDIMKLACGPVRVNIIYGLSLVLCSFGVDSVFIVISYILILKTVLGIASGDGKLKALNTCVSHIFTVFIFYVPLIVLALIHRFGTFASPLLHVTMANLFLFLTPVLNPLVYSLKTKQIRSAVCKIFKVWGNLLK
# How it was run: as §1
# [4] = target: T4, UniProt Q3U0P3
# T4 sequence (whole entry): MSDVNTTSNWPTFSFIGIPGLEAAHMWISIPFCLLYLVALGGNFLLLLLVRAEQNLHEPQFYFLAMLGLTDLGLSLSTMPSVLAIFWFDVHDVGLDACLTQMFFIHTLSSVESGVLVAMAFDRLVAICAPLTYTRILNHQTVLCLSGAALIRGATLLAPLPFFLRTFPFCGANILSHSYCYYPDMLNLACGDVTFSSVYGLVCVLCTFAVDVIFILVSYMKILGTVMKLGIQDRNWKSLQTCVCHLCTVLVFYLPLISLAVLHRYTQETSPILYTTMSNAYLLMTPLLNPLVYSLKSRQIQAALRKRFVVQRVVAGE
# How it was run: as §1
# [5] = target: T5, UniProt Q7TQU8
# T5 sequence (whole entry): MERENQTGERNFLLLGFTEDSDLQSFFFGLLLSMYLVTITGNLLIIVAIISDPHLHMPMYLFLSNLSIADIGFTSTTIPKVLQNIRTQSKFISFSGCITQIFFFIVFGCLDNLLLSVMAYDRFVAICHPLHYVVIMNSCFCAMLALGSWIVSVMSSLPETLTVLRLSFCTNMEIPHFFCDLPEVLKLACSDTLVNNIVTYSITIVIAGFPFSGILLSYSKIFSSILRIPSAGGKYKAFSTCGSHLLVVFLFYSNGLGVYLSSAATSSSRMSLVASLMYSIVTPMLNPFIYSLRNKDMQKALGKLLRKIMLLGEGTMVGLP
# How it was run: as §1
# [6] = target: T6, UniProt Q7TR79
# T6 sequence (whole entry): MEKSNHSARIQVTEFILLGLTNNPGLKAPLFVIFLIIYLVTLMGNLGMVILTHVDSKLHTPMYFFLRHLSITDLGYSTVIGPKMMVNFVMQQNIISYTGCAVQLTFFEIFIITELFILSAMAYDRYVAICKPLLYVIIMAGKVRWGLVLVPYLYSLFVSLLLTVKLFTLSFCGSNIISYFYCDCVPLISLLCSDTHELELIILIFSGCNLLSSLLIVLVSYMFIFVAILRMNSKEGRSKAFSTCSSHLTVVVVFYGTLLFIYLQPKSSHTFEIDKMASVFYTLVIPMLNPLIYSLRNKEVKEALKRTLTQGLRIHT
# How it was run: as §1
# [7] = target: T7, UniProt Q7TRM0
# T7 sequence (whole entry): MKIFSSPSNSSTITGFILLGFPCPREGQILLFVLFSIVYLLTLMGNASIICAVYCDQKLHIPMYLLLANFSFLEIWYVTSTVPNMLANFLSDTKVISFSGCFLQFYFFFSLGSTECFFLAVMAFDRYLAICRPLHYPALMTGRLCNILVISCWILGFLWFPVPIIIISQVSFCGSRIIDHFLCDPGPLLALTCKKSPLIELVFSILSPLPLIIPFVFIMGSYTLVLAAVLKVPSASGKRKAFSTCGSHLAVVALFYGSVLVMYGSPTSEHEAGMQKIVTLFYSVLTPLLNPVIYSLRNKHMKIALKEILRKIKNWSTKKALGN
# How it was run: as §1
# [8] = target: T8, UniProt Q7TRN9
# T8 sequence (whole entry): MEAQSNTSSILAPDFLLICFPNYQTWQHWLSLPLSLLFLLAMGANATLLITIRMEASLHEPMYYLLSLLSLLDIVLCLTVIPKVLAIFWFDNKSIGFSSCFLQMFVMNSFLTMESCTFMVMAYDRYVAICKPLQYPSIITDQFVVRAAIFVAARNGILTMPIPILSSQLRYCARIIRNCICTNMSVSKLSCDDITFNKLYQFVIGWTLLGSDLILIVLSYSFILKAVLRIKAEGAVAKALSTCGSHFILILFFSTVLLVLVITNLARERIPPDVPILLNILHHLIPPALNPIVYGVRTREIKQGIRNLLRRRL
# How it was run: as §1
# [9] = target: T9, UniProt L7N0P5
# T9 sequence (whole entry): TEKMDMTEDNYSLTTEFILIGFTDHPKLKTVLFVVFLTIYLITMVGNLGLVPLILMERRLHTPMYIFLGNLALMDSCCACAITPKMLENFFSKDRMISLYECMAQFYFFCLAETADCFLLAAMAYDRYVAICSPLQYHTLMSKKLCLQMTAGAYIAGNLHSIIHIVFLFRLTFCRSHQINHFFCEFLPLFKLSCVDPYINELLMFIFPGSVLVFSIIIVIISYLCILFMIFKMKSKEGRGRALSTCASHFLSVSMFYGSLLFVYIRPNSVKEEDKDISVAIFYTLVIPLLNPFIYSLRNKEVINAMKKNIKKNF
# How it was run: as §1
# [10] = target: T10, UniProt Q7TQV4
# T10 sequence (whole entry): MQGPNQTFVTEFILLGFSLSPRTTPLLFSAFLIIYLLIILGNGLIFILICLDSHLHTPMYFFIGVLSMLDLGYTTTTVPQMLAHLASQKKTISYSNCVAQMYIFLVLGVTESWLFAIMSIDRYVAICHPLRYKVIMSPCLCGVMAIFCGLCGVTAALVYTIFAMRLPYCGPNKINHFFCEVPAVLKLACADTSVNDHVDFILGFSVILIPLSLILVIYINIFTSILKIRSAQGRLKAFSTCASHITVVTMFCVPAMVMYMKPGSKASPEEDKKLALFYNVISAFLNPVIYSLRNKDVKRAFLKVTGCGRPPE
# How it was run: as §1
# [11] = target: T11, UniProt Q7TR71
# T11 sequence (whole entry): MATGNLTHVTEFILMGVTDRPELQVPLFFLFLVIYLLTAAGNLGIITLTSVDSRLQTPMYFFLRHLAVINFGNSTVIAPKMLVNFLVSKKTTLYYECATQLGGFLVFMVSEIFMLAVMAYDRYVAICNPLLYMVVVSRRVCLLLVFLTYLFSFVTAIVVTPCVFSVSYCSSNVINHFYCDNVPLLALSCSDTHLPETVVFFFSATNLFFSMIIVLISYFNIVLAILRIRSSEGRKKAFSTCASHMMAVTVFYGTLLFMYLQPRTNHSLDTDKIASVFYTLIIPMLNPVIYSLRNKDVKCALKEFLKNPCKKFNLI
# How it was run: as §1
# [12] = target: T12, UniProt Q7TRA3
# T12 sequence (whole entry): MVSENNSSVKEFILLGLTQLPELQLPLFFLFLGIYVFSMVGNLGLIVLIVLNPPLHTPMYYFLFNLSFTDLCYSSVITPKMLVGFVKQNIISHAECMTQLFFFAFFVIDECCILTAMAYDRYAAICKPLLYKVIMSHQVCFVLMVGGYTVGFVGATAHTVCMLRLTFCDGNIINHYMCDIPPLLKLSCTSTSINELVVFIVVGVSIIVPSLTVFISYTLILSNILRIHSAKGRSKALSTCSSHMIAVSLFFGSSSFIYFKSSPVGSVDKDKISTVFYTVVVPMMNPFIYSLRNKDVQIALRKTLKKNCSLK
# How it was run: as §1
# [13] = target: T13, UniProt Q7TRE4
# T13 sequence (whole entry): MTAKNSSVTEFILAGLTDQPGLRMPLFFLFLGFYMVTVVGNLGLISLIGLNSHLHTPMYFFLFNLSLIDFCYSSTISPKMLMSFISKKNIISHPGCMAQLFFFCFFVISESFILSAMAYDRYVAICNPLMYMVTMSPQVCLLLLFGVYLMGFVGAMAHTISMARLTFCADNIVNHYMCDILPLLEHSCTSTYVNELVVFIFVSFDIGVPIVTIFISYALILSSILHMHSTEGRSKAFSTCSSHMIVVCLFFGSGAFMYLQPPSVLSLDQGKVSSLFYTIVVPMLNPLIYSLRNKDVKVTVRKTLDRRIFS
# How it was run: as §1
# [14] = target: UniProt Q7TQR7
# Sequence of UniProt Q7TQR7 (Q7TQR7 as listed by the source): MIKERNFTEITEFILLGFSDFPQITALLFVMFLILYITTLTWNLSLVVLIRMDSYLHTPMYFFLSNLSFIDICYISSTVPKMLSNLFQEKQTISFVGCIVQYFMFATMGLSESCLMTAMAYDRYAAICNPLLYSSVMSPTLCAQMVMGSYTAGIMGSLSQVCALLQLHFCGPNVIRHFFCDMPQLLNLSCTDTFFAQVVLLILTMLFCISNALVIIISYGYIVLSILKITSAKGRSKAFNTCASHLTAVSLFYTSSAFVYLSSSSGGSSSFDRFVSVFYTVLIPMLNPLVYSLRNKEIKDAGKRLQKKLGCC
# How it was run: as §1
# [15] = target: UniProt Q7TQR9
# Sequence of UniProt Q7TQR9 (Q7TQR9 as listed by the source): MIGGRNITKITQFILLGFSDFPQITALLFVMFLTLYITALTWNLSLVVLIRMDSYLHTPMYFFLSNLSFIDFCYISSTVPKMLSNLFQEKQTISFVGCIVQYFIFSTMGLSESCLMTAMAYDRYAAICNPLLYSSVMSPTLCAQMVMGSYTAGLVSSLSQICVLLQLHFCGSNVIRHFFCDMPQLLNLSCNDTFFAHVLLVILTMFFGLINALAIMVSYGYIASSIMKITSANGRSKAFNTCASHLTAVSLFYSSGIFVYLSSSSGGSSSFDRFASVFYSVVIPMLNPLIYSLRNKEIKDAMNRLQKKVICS
# How it was run: as §1
smiles,measurement,setting,value
O=C([O-])CCCCCCCC(=O)[O-].[H+].[H+],odorant receptor agonist call,[1],inactive
same,odorant receptor agonist call,[2],inactive
same,odorant receptor agonist call,[3],inactive
same,odorant receptor agonist call,[4],inactive
same,odorant receptor agonist call,[5],inactive
same,odorant receptor agonist call,[6],inactive
same,odorant receptor agonist call,[7],inactive
same,odorant receptor agonist call,[8],inactive
CC1=NC(C)C(C)S1 (configuration not stated),odorant receptor agonist call,[9],active
CC(=O)c1cnccn1,odorant receptor agonist call,[9],active
COC1=C(C)OC(C)C1=O (configuration not stated),odorant receptor agonist call,[9],inactive
O=C(O)CCCCCC(=O)O,odorant receptor agonist call,[7],inactive
same,odorant receptor agonist call,[8],inactive
CCCCCCCC(=O)[O-].[H+],odorant receptor agonist call,[2],inactive
same,odorant receptor agonist call,[10],inactive
same,odorant receptor agonist call,[11],inactive
same,odorant receptor agonist call,[12],inactive
same,odorant receptor agonist call,[13],inactive
same,odorant receptor agonist call,[7],inactive
same,odorant receptor agonist call,[8],active
O=C([O-])CCCCCCC(=O)[O-].[H+].[H+],odorant receptor agonist call,[1],inactive
same,odorant receptor agonist call,[2],inactive
same,odorant receptor agonist call,[3],inactive
same,odorant receptor agonist call,[4],inactive
same,odorant receptor agonist call,[5],inactive
same,odorant receptor agonist call,[6],inactive
same,odorant receptor agonist call,[7],inactive
same,odorant receptor agonist call,[8],inactive
CCc1nccnc1C,odorant receptor agonist call,[9],active
CC1CCCCCCCCCCCCC(=O)C1 (configuration not stated),odorant receptor agonist call,[14],inactive
same,odorant receptor agonist call,[15],inactive
O=C1Cc2ccccc2O1,odorant receptor agonist call,[2],inactive
same,odorant receptor agonist call,[3],inactive
same,odorant receptor agonist call,[4],inactive
same,odorant receptor agonist call,[5],inactive
same,odorant receptor agonist call,[10],active
same,odorant receptor agonist call,[11],inactive
same,odorant receptor agonist call,[6],inactive
same,odorant receptor agonist call,[12],inactive
same,odorant receptor agonist call,[13],inactive
CCCCCO,odorant receptor agonist call,[1],inactive
same,odorant receptor agonist call,[2],inactive
same,odorant receptor agonist call,[10],inactive
same,odorant receptor agonist call,[11],inactive
same,odorant receptor agonist call,[12],inactive
same,odorant receptor agonist call,[13],inactive
same,odorant receptor agonist call,[8],inactive
